This is an account of results in ChEMBL document CHEMBL4038311, “An Ursolic Acid Derived Small Molecule Triggers Cancer Cell Death through Hyperstimulation of Macropinocytosis” (J Med Chem, 2017).

Molecules are shown by their SMILES. Activity calls are given as the source filed them. The calls are words filed in the database; no cut-off is given here.

Holding throughout (assay type): functional, cell-based
In assay [1] the test system is HepG2. The experiment in a line: Anticancer activity against human HepG2 cells assessed as vacuole formation at 20 uM after 24 hrs by phase contrast microscopic analysis.
In assay [2] the test system is HeLa. The experiment in a line: Induction of methuosis in human HeLa cells assessed as increase in number of cells with macropinosomes at 20 uM preincubated cells with macropinocytosis inhibitor EIPA for 30 mins followed by compound addition measured up to 72 hrs. The method, boiled down:
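HeLa pretreated 30 min with or without 50 µM EIPA, then given 20 µM or DMSO for 4, 8, 12, 18, 24, 36, 48, 60 and 72 h. Cells bearing macropinosomes scored manually from field images and expressed as percentage of cells.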

For assay [3], the system named is HeLa. Nature of the assay: Induction of methuosis in human HeLa cells assessed as decrease in cell viability preincubated cells with dynamin inhibitor dynasore for 1 hr followed by compound addition measured after 48 hrs by CCK8 assay. (In general: Tetrazolium assays rely on reduction of a dye to a coloured formazan, in cell work by metabolically active cells.)

As to `C[C@H]1[C@H](C)CC[C@]2(C(=O)O)CC[C@]3(C)C(=CC[C@@H]4[C@@]5(C)Cc6cnn(-c7ccc(C#N)cc7)c6C(C)(C)[C@@H]5CC[C@]43C)[C@H]12`, in assay [1], the result was Active. Moreover, the outcome in assay [2] and in assay [3] was inactive.
